ChEMBL document CHEMBL4725346, “Syntheses and Evaluation of New Bisacridine Derivatives for Dual Binding of G-Quadruplex and i-Motif in Regulating Oncogene c-myc Expression” (J Med Chem, 2020)
Activity calls are given as the source filed them. The calls are words filed in the database; no cut-off is given here.

Legend:
Raji = experiment: Induction of apoptosis in human Raji cells at 0.6 to 2.4 uM after 24 hrs by propidium iodide staining based flow cytometry; format: functional, cell-based; settings: dose microM 0.6-2.4, time 24.0 hrs
Quadruplex DNA [1] = experiment: Binding affinity to c-myc promoter G-quadruplex/i-motif in human SiHa cells assessed as reduction in c-myc mRNA level incubated for 24 hrs by qRT-PCR analysis; format: cell-based; settings: dose microM 0.625-2.5, time 24.0 hrs
Procedure, shortened: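 SiHa cells at 0, 0.625, 1.25 and 2.5 μM for 24 h; DMSO control. Total RNA extracted with TRIzol. 1.5 μg RNA reverse-transcribed with oligo dT18 and M-MLV (42 °C 60 min). PCR of 30 cycles (95/58/72 °C), products run on 1.2% agarose. β-actin as internal control; three repeats.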

SiHa [2] = experiment: Antitumor activity against human SiHa cells xenografted in BALB/c nude mouse assessed as reduction in tumor weight at 15 mg/kg, ip administered once per 2 days for 18 days relative to control; format: functional; parameters: scale not given: the % may be the effect or the level left; settings: time 18 day
Procedure, shortened: (§1)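 SiHa tumor fragments from donor xenografts (grown to about 1,000 mm³) implanted in the underarm of female BALB/c nude mice; six per group. Dosed ip once every two days for 18 days, saline as negative control, cisplatin 0.2 mg/kg as positive control. Tumor volume = length × width²/2. Tumors weighed at sacrifice.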

SiHa [3] = experiment: Inhibition of cell invasion in human SiHa cells at 0.5 uM by transwell assay relative to control; format: functional
Procedure, shortened: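 Transwell assay: SiHa cells incubated 24 h with 0.5 µM compound. Cell […] through the transwell was compared with an untreated control.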

SiHa [4] = experiment: Induction of cell cycle arrest in human SiHa cells assessed as accumulation of cells at S phase at 0.30 uM after 24 hrs by propidium iodide staining based flow cytometry (reference value: 17.74%); format: functional; settings: dose 0.3 µM
Quadruplex DNA [5] = experiment: Stabilization of 5'-FAM/3'-TAMRA labeled c-myc promoter G-quadruplex DNA FPu22T (unknown origin) assessed as change in melting temperature at 1 uM by FRET assay (reference value: 66.5 degreeC); format: nucleic-acid assay
Procedure, shortened: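 FRET melting of dual FAM/TAMRA-labelled FPu22T annealed in 10 mM Tris-HCl pH 7.4 with KCl. Final 0.2 µM DNA with or without ligand. Excitation 470 nm, emission 530 nm, read every 1 °C over 37–99 °C on a real-time PCR cycler. ΔTm = Tm(DNA+ligand) − Tm(DNA).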

[6] = Toxicity in BALB/c nude mouse xenografted with human SiHa cells assessed as effect on spleen weight at 15 mg/kg, ip administered once per 2 days for 18 days; format: organism-based; settings: in vivo, 432 h, time 18 day
Procedure, shortened: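 SiHa tumour fragments passaged from donor mice implanted in the underarm of female BALB/c nude mice (six per group). Compound given at 15 mg/kg ip once every two days for 18 days, with saline and cisplatin 0.2 mg/kg control groups. Body weight recorded every two days; at day 18 mice were sacrificed and organs weighed.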

Quadruplex DNA [7] = experiment: Binding affinity to c-myc promoter G-quadruplex/i-motif in human SiHa cells assessed as reduction in c-myc mRNA level at 5 uM incubated for 24 hrs by qRT-PCR analysis; format: cell-based; parameters: scale not given: the % may be the effect or the level left
[8] = Binding affinity to 5'-biotin labeled c-myc promoter i-motif DNA Py33 (unknown origin) by surface plasmon resonance method
Procedure, shortened: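 SPR: 5'-biotin DNA diluted to 1 μM and captured (1000 RU) on a sensor chip, with a blank cell as reference. Running buffers: Py33 in 20 mM MES pH 5.8, 100 mM KCl, 0.05% Tween-20; Pu27 and duplex in 50 mM Tris-HCl pH 7.4, 100 mM KCl. Six ligand concentrations serially diluted from DMSO stock. Association 260 s, dissociation 300 s at 25 °C; NaOH regeneration; blank sensorgrams subtracted.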

Huh-7 = experiment: Antiproliferative activity against human Huh-7 cells after 48 hrs by MTT assay; format: functional, cell-based; settings: Huh-7, 48 h
Procedure, shortened: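 Cells seeded at 5.0×10^3 per well, pre-incubated 12 h at 37 °C, 5% CO2, then exposed to compounds for 48 h; DMSO-only control. MTT (2.5 mg/mL) added for 4 h, formazan dissolved in DMSO, absorbance at 570 nm. Each dose tested in triplicate; IC50 from percentage survival relative to negative control.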

SiHa [9] = experiment: Antitumor activity against human SiHa cells xenografted in BALB/c nude mouse assessed as reduction in tumor volume at 15 mg/kg, ip administered once per 2 days for 18 days (reference value: 750 mm3); format: functional; settings: time 18 day; procedure, shortened: as §1

ΔTm (Quadruplex DNA [5]): 9.9 °C
Kd [8]: 2.4 µM
IC50 (Huh-7): 0.16 µM
Structure (SMILES): Cc1ccc2nc3ccc(C)cc3c(NCCCNCCNCCCNc3c4cc(C)ccc4nc4ccc(C)cc34)c2c1
Activity (Raji): Active
Activity (Quadruplex DNA [1]): Dose-dependent effect
Activity (SiHa [2]): 41.6%
inhibition at 0.5 µM (SiHa [3]): 85%
Activity (SiHa [4]): 15.22%
Activity [6]: Non-Toxic
Activity (Quadruplex DNA [7]): < 92.7%
Activity (SiHa [9]): 450 mm3
